We go through two molecules from ChEMBL document CHEMBL1154031, “Glycolipid ester-type heterodimers from Ipomoea tyrianthina and their pharmacological activity” (Bioorg Med Chem Lett, 2009).

Test [1] has as its system Mycobacterium tuberculosis. Put plainly: Antimycobacterial activity against Mycobacterium tuberculosis by microplate blue alamar assay. It counts as functional. The gist of the method: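 Modified microplate Alamar Blue assay (MABA) against M. tuberculosis. Pure compounds tested over 100.00 to 3.13 µg/mL. Activity recorded as the minimal inhibitory concentration (MIC).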

For test [2], the system named is Brain. Briefly: Increase in GABA release in mouse cortical brain slice at 20 ug/mL upto 180 seconds. In kind it is functional, tissue-based. A digest of the protocol:
(§1)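 Anterior cortex slices (250-300 um) cut by hand after decapitation, held at 4 °C in oxygenated modified Krebs-Ringer (pH 7.4) with amino-oxyacetic acid 10.0 uM, then 10 min in basal medium at 37 °C. Compound at a final 20.0 ug/mL; aliquots sampled at 0.5-3.0 min. GABA and glutamate measured by HPLC after O-phthaldialdehyde derivatization and expressed per mg slice protein. Untreated control; mean ± SEM, 3 independent experiments.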

In test [3] the test system is Brain. Briefly: Increase in glutamic acid release in mouse cortical brain slice assessed per mg of protein at 20 ug/mL upto 180 seconds. It counts as functional. A digest of the protocol: as §1
Test [4] has as its system Brain. Put plainly: Increase in GABA release in mouse cortical brain slice at 20 ug/mL after 30 seconds. It counts as functional, tissue-based. The gist of the method: as §1
The subject of test [5] is Aorta. Put plainly: Vasorelaxation activity in Wistar rat endothelium-removed thoracic aortic ring assessed as inhibition of noradrenaline-induced contraction. It counts as functional, tissue-based. A digest of the protocol: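 Endothelium removed from the rings, confirmed by absence of relaxation to carbachol 1 uM. Rings held at 3 g in oxygenated Krebs (37 °C, pH 7.4) and precontracted with noradrenaline 0.3 uM. Cumulative concentration-response curves recorded isometrically. Relaxation calculated by comparing tone before and after compound addition.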

The subject of test [6] is Aorta. Briefly: Vasorelaxation activity in Wistar rat endothelium-intact thoracic aortic ring assessed as inhibition of noradrenaline-induced contraction. It counts as functional, tissue-based. A digest of the protocol: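 Thoracic aortic rings (3-5 mm) with endothelium intact, held at 3 g tension in Krebs solution at 37 °C, pH 7.4, gassed O2/CO2 19:1. Isometric tension recorded. Rings precontracted with noradrenaline 0.3 uM, then given cumulative concentrations. Relaxation taken from tone before and after addition. Vehicle and positive control run in parallel.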

Structures are written as SMILES. In brackets after ≈: the same amount, converted by molar mass. Activity calls are given as the source filed them.

The molecule `CCCCCC1CCCCCCCCCC(=O)O[C@@H]2[C@@H](O[C@@H]3O[C@@H](C)[C@H](OC(=O)CCCCCCCCC[C@@H](CCCCC)O[C@@H]4O[C@H](C)[C@@H](O)[C@H](O)[C@H]4O[C@@H]4O[C@H](CO)[C@@H](O)[C@H](O)[C@H]4O[C@@H]4O[C@@H](C)[C@H](O[C@@H]5O[C@H](C)[C@@H](OC(=O)C(C)CC)[C@H](O)[C@H]5O)C(O)C4OC(=O)C(C)C(C)O)[C@@H](O)[C@@H]3O)[C@H](C)O[C@@H](O[C@H]3[C@H](O[C@H]4[C@H](O1)O[C@H](C)[C@@H](O)[C@@H]4O)O[C@H](COC(=O)C(C)C(C)O)[C@@H](O)[C@@H]3O)[C@@H]2OC(=O)C(C)C(C)O` (stereo partly drawn) [TYRIANTHIN A] gave an MIC in test [1] of 100 µg/mL (≈ 47.7 µM). The result with Brain [2] was Active. The Activity in the test with Brain [3] is on record as 100 pmol. Further, the result with Brain [4] was Active. The result with Aorta [5] was inactive. In the test on Aorta [6], the Emax stood at 81.8% and the IC50 is 240 nM.

For the molecule `CCCCCC1CCCCCCCCCC(=O)O[C@@H]2[C@@H](O[C@@H]3O[C@@H](C)[C@H](OC(=O)CCCCCCCCC[C@@H](CCCCC)O[C@@H]4O[C@H](C)[C@@H](O)[C@H](O)[C@H]4O[C@@H]4O[C@H](CO)[C@@H](O)[C@H](O)[C@H]4O[C@@H]4O[C@@H](C)[C@H](O[C@@H]5O[C@H](C)[C@@H](O)[C@H](O)[C@H]5O)C(O)C4OC(=O)CCC)[C@@H](O)[C@@H]3O)[C@H](C)O[C@@H](O[C@H]3[C@H](O[C@H]4[C@H](O1)O[C@H](C)[C@@H](O)[C@@H]4O)O[C@H](COC(=O)C(C)C(C)O)[C@@H](O)[C@@H]3O)[C@@H]2OC(=O)C(C)C(C)O` (stereo partly drawn) [TYRIANTHIN B], the MIC in test [1] came to 100 µg/mL (≈ 50.5 µM). The outcome with Brain [2] and with Aorta [5] was inactive. This molecule had an Activity in the test with Brain [3] of 180 pmol. Further, the outcome with Brain [4] was Active. The IC50 with Aorta [6] stood at 140 nM.

By MIC is commonly meant the smallest concentration in the dilution series that meets the test's criterion for growth inhibition. What is called Emax is the maximal effect, on the per cent scale that the assay sets. Broadly, the IC50 is the midpoint of a concentration-inhibition curve.
